Measured values reported in ChEMBL document CHEMBL3102735, “Enhancing the pharmacodynamic profile of a class of selective COX-2 inhibiting nitric oxide donors” (Bioorg Med Chem, 2014).
In brackets after ≈: the same amount, converted by molar mass. Activity calls are given as the source filed them. No cut-off for these calls is given here.

Experiments:
J774 = assay: Selectivity index, ratio of IC50 for COX-1 to IC50 for COX-2 in mouse J774 cells; type: cell-based
Summary of the method: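 J774 macrophages stimulated 24 h with E. coli LPS (10 µg/mL) to induce COX-2, with or without compound (0.01–10 µM); supernatant PGE2 by RIA. Triplicate wells, three experiments, percent inhibition versus control, IC50 by sigmoidal fit; selectivity as COX-1/COX-2 IC50 ratio.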

Mus musculus [1] = assay: Analgesic activity in po dosed Swiss albino mouse assessed as reduction of acetic acid-induced writhing measured every 10 mins after 5 mins of administration; type: functional, organism-based
Summary of the method: (§1)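 Male Swiss albino mice (23–25 g), compound given orally in CMC vehicle; writhing induced by 0.6% acetic acid (10 mL/kg) ip. Stretching movements counted for 10 min, starting 5 min after administration; percent reduction versus CMC-treated animals.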

[2] = molecular target: T1, Prostaglandin G/H synthase 2 (Mus musculus, UniProt Q05769); assay: Inhibition of LPS-induced COX-2 in mouse J774 cells using arachidonic acid as substrate assessed as inhibition of prostaglandin E2 production preincubated for 15 mins followed by substrate addition measured after 30 mins by RIA; type: cell-based
T1 sequence (Q05769 whole entry): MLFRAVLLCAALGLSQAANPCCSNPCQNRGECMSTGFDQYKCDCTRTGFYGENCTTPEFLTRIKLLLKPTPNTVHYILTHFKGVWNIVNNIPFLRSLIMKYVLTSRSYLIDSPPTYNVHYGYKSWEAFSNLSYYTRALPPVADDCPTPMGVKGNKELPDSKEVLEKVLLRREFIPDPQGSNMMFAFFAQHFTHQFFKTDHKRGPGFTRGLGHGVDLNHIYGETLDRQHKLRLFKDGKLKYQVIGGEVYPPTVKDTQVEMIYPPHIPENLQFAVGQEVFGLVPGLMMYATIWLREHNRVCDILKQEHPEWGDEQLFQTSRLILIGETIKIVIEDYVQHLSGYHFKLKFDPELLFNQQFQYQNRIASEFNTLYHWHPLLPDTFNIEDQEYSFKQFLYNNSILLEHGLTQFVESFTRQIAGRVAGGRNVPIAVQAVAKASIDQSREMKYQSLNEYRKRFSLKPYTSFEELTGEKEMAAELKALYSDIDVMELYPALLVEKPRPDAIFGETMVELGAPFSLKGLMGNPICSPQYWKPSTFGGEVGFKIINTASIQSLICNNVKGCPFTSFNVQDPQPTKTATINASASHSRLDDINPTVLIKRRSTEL

Mus musculus [3] = assay: Analgesic activity in Swiss albino mouse assessed as reduction of acetic acid-induced writhing at 10 mg/kg, po measured every 10 mins after 5 mins of administration relative to control; type: functional; parameters: scale not given: the % may be the effect or the level left; summary of the method: as §1
[4] = molecular target: T2, Prostaglandin G/H synthase 2 (Mus musculus) (UniProt Q05769); assay: Inhibition of LPS-induced COX-2 in mouse J774 cells using arachidonic acid as substrate assessed as inhibition of prostaglandin E2 production at 10 uM preincubated for 15 mins followed by substrate addition measured after 30 mins by RIA; type: cell-based
T2 sequence (whole entry): T1 sequence (Q05769 whole entry)

Mus musculus [5] = assay: Analgesic activity in Swiss albino mouse assessed as reduction of acetic acid-induced writhing at 20 mg/kg, po measured every 10 mins after 5 mins of administration relative to control; type: functional; parameters: scale not given: the % may be the effect or the level left; summary of the method: as §1
[6] = molecular target: T3, Prostaglandin G/H synthase 1 (Mus musculus) (UniProt P22437); assay: Inhibition of COX-1 in mouse J774 cells using arachidonic acid as substrate assessed as inhibition of prostaglandin E2 production at 10 uM preincubated for 15 mins followed by substrate addition measured after 30 mins by RIA; type: cell-based
T3 sequence (whole entry): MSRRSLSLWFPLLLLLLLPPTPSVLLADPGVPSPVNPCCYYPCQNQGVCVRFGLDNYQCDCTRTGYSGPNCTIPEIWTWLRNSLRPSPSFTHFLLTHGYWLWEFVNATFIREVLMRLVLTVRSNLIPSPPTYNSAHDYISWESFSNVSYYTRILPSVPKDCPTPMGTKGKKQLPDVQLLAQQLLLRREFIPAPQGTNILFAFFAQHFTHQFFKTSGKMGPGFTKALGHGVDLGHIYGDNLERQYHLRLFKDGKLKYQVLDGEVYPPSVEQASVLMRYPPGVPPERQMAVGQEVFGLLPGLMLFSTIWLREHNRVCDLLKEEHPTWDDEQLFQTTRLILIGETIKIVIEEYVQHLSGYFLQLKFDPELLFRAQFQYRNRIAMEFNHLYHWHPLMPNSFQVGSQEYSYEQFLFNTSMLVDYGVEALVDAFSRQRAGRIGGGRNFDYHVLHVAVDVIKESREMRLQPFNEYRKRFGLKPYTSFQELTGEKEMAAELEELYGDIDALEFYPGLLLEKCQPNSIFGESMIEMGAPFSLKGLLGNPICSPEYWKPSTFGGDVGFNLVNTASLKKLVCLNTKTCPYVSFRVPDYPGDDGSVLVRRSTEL
Summary of the method: (§2)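 J774 murine macrophages pretreated 15 min with compound (10 µM; lower concentrations 0.01–1 µM where needed), then incubated 30 min at 37 °C with 15 µM arachidonic acid; supernatant PGE2 measured by RIA. Triplicate wells, mean of three experiments of percent inhibition versus control; IC50 by sigmoidal fit.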

[7] = molecular target: T4, Prostaglandin G/H synthase 1 (Mus musculus, UniProt P22437); assay: Inhibition of COX-1 in mouse J774 cells using arachidonic acid as substrate assessed as inhibition of prostaglandin E2 production preincubated for 15 mins followed by substrate addition measured after 30 mins by RIA; type: cell-based; summary of the method: as §2
T4 sequence (P22437 whole entry): T3 sequence (whole entry)

Mus musculus [8] = assay: Analgesic activity in Swiss albino mouse assessed as reduction of acetic acid-induced writhing at 40 mg/kg, po measured every 10 mins after 5 mins of administration relative to control; type: functional; parameters: scale not given: the % may be the effect or the level left; summary of the method: as §1
[9] = Stability of the compound in phosphate buffer saline assessed as compound remaining at pH 7.4 after 120 mins by LC-MS/MS analysis; type: physicochemical; conditions: read-out: Stability
Summary of the method: (§3)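 Compound (12 µL of 1 mM DMSO solution into 588 µL medium) incubated in PBS pH 7.4, pepsin-free SGF pH 1.5, or EDTA rat plasma. Aliquots taken at 0, 30, 60, 120 min and quenched with ice-cold acetonitrile containing internal standard; parent remaining as percent.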

[10] = Stability of the compound in simulated gastric fluid assessed as compound remaining at pH 1.5 after 60 mins by LC-MS/MS analysis; type: physicochemical; conditions: read-out: Stability
Summary of the method: (§4)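 1 mM DMSO stock added to 0.01 M PBS (pH 7.4) or 0.05 M simulated gastric fluid without pepsin (pH 1.5 with HCl); incubated in hybridisation oven; aliquots at 0, 30, 60, 120 min quenched with ice-cold acetonitrile containing internal standard; parent remaining (%) measured.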

[11] = Stability of the compound in phosphate buffer saline assessed as compound remaining at pH 7.4 after 60 mins by LC-MS/MS analysis; type: physicochemical; conditions: read-out: Stability; summary of the method: as §4
Thoracic aorta [12] = assay: Ex vivo vasorelaxant activity in Wistar rat endothelium thoracic aortic ring assessed as reduction of KCl-induced contraction in presence of guanylate cyclase inhibitor ODQ; type: functional
Summary of the method: (§5)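 Endothelium-denuded thoracic aortic rings from male Wistar rats (250–350 g) in oxygenated Tyrode-type buffer at 37 °C, isometric tension recording. Rings precontracted with 30 mM KCl, then 3-fold increasing compound concentrations (1 nM–10 µM) added, also with 1 µM ODQ preincubated. Emax as % of KCl tone; pIC50; mean ± SE of 6–10 experiments.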

Thoracic aorta [13] = assay: Ex vivo vasorelaxant activity in Wistar rat endothelium thoracic aortic ring assessed as reduction of KCl-induced contraction at 0.001 uM to 10 uM relative to control; type: functional; summary of the method: as §5
[14] = Metabolic stability in Sprague-Dawley rat plasma assessed as compound remaining after 30 mins by LC-MS/MS analysis; type: ADME, cell-free; conditions: read-out: Stability; summary of the method: as §3
[15] = Stability of the compound in phosphate buffer saline assessed as compound remaining at pH 7.4 after 30 mins by LC-MS/MS analysis; type: physicochemical; conditions: read-out: Stability; summary of the method: as §4
[16] = Stability of the compound in simulated gastric fluid assessed as compound remaining at pH 1.5 after 30 mins by LC-MS/MS analysis; type: physicochemical; conditions: read-out: Stability; summary of the method: as §4
[17] = Stability of the compound in simulated gastric fluid assessed as compound remaining at pH 1.5 after 120 mins by LC-MS/MS analysis; type: physicochemical; conditions: read-out: Stability; summary of the method: as §4
[18] = Metabolic stability in Sprague-Dawley rat plasma assessed as compound remaining after 60 mins by LC-MS/MS analysis; type: ADME, cell-free; conditions: read-out: Stability; summary of the method: as §3
[19] = Metabolic stability in Sprague-Dawley rat plasma assessed as compound remaining after 120 mins by LC-MS/MS analysis; type: ADME, cell-free; conditions: read-out: Stability; summary of the method: as §3
[20] = Solubility of the compound in simulated gastric fluid at pH 1.5 after 90 mins by HPLC analysis; type: ADME
Summary of the method: (§6)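 DMSO stock (20 mM) diluted 2 µL into 198 µL PBS 0.01 M pH 7.4 or pepsin-free SGF 0.05 M pH 1.5, duplicate wells, shaken 90 min at 300 rpm. Filtrates analysed by HPLC with photodiode-array detection against seven-point standards (1–200 µM).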

[21] = Solubility of the compound in phosphate buffer saline at pH 7.4 after 90 mins by HPLC analysis; type: physicochemical; summary of the method: as §6

Row | SMILES | inhibition [4] [%] | inhibition [6] [%] | IC50 [7] [nM] | remaining at 2 h [9] [%] | remaining at 1 h [10] [%] | remaining at 1 h [11] [%] | remaining at 0.5 h [14] [%] | remaining at 0.5 h [15] [%] | remaining at 0.5 h [16] [%] | remaining at 2 h [17] [%] | remaining at 1 h [18] [%] | remaining at 2 h [19] [%] | Ratio IC50 (J774) | IC50 [2] [nM] | further results
1 | Cc1c(CC(=O)NC(CO)C(=O)O)cc(-c2ccc(S(C)(=O)=O)cc2)n1-c1ccc(F)cc1 (racemic) | 100 | 23 | > 10000 |  |  |  |  |  |  |  |  |  | > 62.5 | 160 | Activity (Mus musculus [1]): Dose-dependent effect; Activity (Mus musculus [3]): 27%; Activity (Mus musculus [5]): 59%; Activity (Mus musculus [8]): 60%
2 | Cc1c(CC(=O)NC(CO[N+](=O)[O-])C(=O)O)cc(-c2ccc(S(C)(=O)=O)cc2)n1-c1cccc(F)c1 (racemic) | 100 | 0 | > 10000 | 37.5 | 93.8 | 50 | 71.4 | 75 | 100 | 87.5 | 57.1 | 28.6 | > 71 | 140 | Activity (Mus musculus [1]): Dose-dependent effect; Activity (Thoracic aorta [12]): inactive; Activity (Mus musculus [3]): 12%; Emax (Thoracic aorta [13]): 18%; Activity (Mus musculus [5]): 47%; Activity (Mus musculus [8]): 50%
3 | Cc1c(C(N)C(=O)OCCO[N+](=O)[O-])cc(-c2ccc(S(C)(=O)=O)cc2)n1-c1ccc(F)cc1 (stereo not drawn) |  |  |  | 75 | 100 | 75 | 0 | 75 | 100 | 100 | 0 | 0 |  |  | solubility at 1.5 h [20]: > 200 µM; solubility at 1.5 h [21]: 80 µM (≈ 39.3 µg/mL)
4 | Cc1c(CC(=O)NCCCO)cc(-c2ccc(S(C)(=O)=O)cc2)n1-c1cccc(F)c1 | 100 | 17 | > 10000 |  |  |  |  |  |  |  |  |  | > 222 | 45 | 

The next lines start with results.

Row | inhibition [4] [%] | inhibition [6] [%] | IC50 [7] [nM] | remaining at 2 h [9] [%] | remaining at 1 h [10] [%] | remaining at 1 h [11] [%] | remaining at 0.5 h [14] [%] | remaining at 0.5 h [15] [%] | remaining at 0.5 h [16] [%] | remaining at 2 h [17] [%] | remaining at 1 h [18] [%] | remaining at 2 h [19] [%] | SMILES | Ratio IC50 (J774) | IC50 [2] [nM] | further results
5 | 100 | 21 | > 10000 |  |  |  |  |  |  |  |  |  | Cc1c(CC(=O)NCCCO)cc(-c2ccc(S(C)(=O)=O)cc2)n1-c1ccc(F)cc1 | > 147 |  | 
6 | 89 | 19 | > 10000 |  |  |  |  |  |  |  |  |  | Cc1c(CC(=O)NC(CCO)C(=O)O)cc(-c2ccc(S(C)(=O)=O)cc2)n1-c1ccc(F)cc1 (racemic) | > 16 |  | 
7 |  |  |  | 0.15 | 65.7 | 53.6 | 0 | 74.1 | 80.2 | 42.8 | 0 | 0 | Cc1c(CC(=O)OCCO[N+](=O)[O-])cc(-c2ccc(S(C)(=O)=O)cc2)n1-c1cccc(F)c1 |  |  | solubility at 1.5 h [20]: < 1 µM
